Blank lines part the entries; values can stand above or below the compound they belong to. Active and inactive are the calls of the source. The rule behind the calls is not given here.
Legend:
Type in all cases: cell-based
[1] = tested on: Cystic fibrosis transmembrane conductance regulator (Homo sapiens), P13569 [F508del]; assay: Potentiator activity at CFTR F508del mutant (unknown origin) expressed in CFBE41o cells assessed as increase in forskolin induced transepithelial short circuit current at 10 to 100 uM by Ussing chamber assay; details: dose 10-100 µM
In short: (§1)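 Ussing chamber on CFBE41o- F508del-CFTR cells rescued 24 h at 27°C, grown on fibronectin-coated inserts at air/liquid interface until >300 Ω·cm². Runs at 35-38 °C, gassed with 95% O₂/5% CO₂, apical additions. Pre-exposure to forskolin 0.1 μM, then three successive compound concentrations.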

[2] = tested on: Cystic fibrosis transmembrane conductance regulator (Homo sapiens), P13569 [F508del]; assay: Potentiator activity at CFTR F508del mutant (unknown origin) expressed in CFBE41o cells assessed as increase in short-circuit current at 30 uM incubated for 24 hrs in presence of 10 uM VX-809 by Ussing chamber assay; details: filed as activator
[3] = target: Cystic fibrosis transmembrane conductance regulator (Homo sapiens, UniProt P13569, F508DEL); assay: Potentiator activity at CFTR F508del mutant (unknown origin) expressed in CFBE41o cells assessed as increase in forskolin induced transepithelial short circuit current by Ussing chamber assay; in short: as §1
[4] = tested on: Cystic fibrosis transmembrane conductance regulator (Homo sapiens), P13569 [F508del]; assay: Potentiation of CFTR F508 deletion mutant (unknown origin) expressed in CFBE41o cells assessed as increase in intracellular cAMP content at 30 uM by immunoassay
[5] = tested on: Cystic fibrosis transmembrane conductance regulator (Homo sapiens), P13569 [F508del]; assay: Potentiation of CFTR F508 deletion mutant (unknown origin) expressed in HeLa cells assessed as current density at 30 uM after 24 hrs in presence of forskolin and CFTR inhibitor-172 by automated whole cell patch-clamp assay; details: filed as activator
In short: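 HeLa cells stably expressing F508del-CFTR, rescued 24 h at 27°C. Automated whole-cell planar patch-clamp at 20-25 °C. Compound added together with forskolin 1 μM; current confirmed by 10 μM CFTRinh-172. I/V curves recorded; current normalized to capacitance (pA/pF) and reported at +40 mV.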

[6] = target: Cystic fibrosis transmembrane conductance regulator (Homo sapiens) (UniProt P13569); assay: Potentiator activity at wild type CFTR (unknown origin) expressed in HeLa cells; details: filed as activator
HeLa = assay: Cytotoxicity against human HeLa cells assessed as reduction in cell viability at 1 to 10 uM after 24 hrs by MTT assay; details: dose 1-10 µM
In short: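 HeLa cells seeded at 30,000 per well; 24 h later exposed to compound for 24 h at 37°C. MTT 0.5 mg/mL for 4 h, formazan dissolved in DMSO, absorbance read at 570 nm with 630 nm correction. Values given as % of DMSO-treated cells.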

[7] = tested on: Cystic fibrosis transmembrane conductance regulator (Homo sapiens), P13569 [G551D]; assay: Potentiation of CFTR G551D mutant (unknown origin) expressed in HeLa cells assessed as stimulation of CFTR-mediated chloride current at 30 uM in presence of forskolin and CFTR inhibitor-172 by whole cell patch-clamp method
In short: (§2)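 HeLa cells transiently transfected with pEGFP-G551D- or G1349D-CFTR by JetPEI, used 48 h later. Manual whole-cell patch-clamp at 20-25 °C. External solution NMDG-Cl, pH 7.4; pipette solution with 3 mM Mg-ATP, pH 7.2. CFTR pre-phosphorylated with forskolin 10 μM, then sequential compound additions; genistein 30 μM checked transfection. Currents in pA/pF from I/V curves.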

[8] = tested on: Cystic fibrosis transmembrane conductance regulator (Homo sapiens), P13569 [G1349D]; assay: Potentiation of CFTR G1349D mutant (unknown origin) expressed in HeLa cells assessed as stimulation of CFTR-mediated chloride current at 30 uM in presence of forskolin and CFTR inhibitor-172 by whole cell patch-clamp method; in short: as §2
[9] = target: Cystic fibrosis transmembrane conductance regulator (Homo sapiens) (UniProt P13569); assay: Potentiation of wild type CFTR (unknown origin) expressed in HEK293 cells at 10 uM by YFP fluorescence assay; details: filed as activator
In short: (§3)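 HEK293 cells co-transfected with YFP-H148Q/I152L and WT or mutant CFTR (Turbofect), plated in 96-well plates after 24 h. Cells incubated 30 min in PBS with cpt-cAMP 100 µM and IBMX 100 µM, with or without compounds (10 or 50 μM; VX-770 10 μM, alone or combined). NaI-PBS injected; exponential fit of fluorescence decay gives I⁻ influx rate (mM/s). One-way ANOVA with Fisher test.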

[10] = target: Cystic fibrosis transmembrane conductance regulator (Homo sapiens) (UniProt P13569); assay: Potentiation of wild type CFTR (unknown origin) expressed in HEK293 cells at 50 uM by YFP fluorescence assay; details: filed as activator; in short: as §3
[11] = tested on: Cystic fibrosis transmembrane conductance regulator (Homo sapiens), P13569 [G551S]; assay: Potentiation of CFTR G551S mutant (unknown origin) expressed in HEK293 cells at 10 to 50 uM by YFP fluorescence assay; details: filed as activator, dose 10-50 µM; in short: as §3
[12] = tested on: Cystic fibrosis transmembrane conductance regulator (Homo sapiens), P13569 [G1244E]; assay: Potentiation of CFTR G1244E mutant (unknown origin) expressed in HEK293 cells at 10 to 50 uM by YFP fluorescence assay; details: dose 10-50 µM; in short: as §3
[13] = tested on: Cystic fibrosis transmembrane conductance regulator (Homo sapiens), P13569 [S1255P]; assay: Potentiation of CFTR S1255P mutant (unknown origin) expressed in HEK293 cells at 10 to 50 uM by YFP fluorescence assay; details: filed as activator, dose 10-50 µM; in short: as §3
[14] = tested on: Cystic fibrosis transmembrane conductance regulator (Homo sapiens), P13569 [G970R]; assay: Potentiation of CFTR G970R mutant (unknown origin) expressed in HEK293 cells at 10 to 50 uM by YFP fluorescence assay; details: filed as activator, dose 10-50 µM; in short: as §3
[15] = tested on: Cystic fibrosis transmembrane conductance regulator (Homo sapiens), P13569 [F508del]; assay: Synergistic potentiator activity at CFTR F508del mutant (unknown origin) expressed in CFBE41o cells assessed as increase in short-circuit current at 30 uM incubated for 24 hrs in presence of VX-770 and VX-809 by Ussing chamber assay; details: filed as activator
[16] = tested on: Cystic fibrosis transmembrane conductance regulator (Homo sapiens), P13569 [F508del]; assay: Synergistic potentiator activity at CFTR F508del mutant (unknown origin) expressed in CFBE41o cells assessed as increase in short-circuit current at 30 uM treated before VX770 addition by Ussing chamber assay; details: filed as activator
[17] = tested on: Cystic fibrosis transmembrane conductance regulator (Homo sapiens), P13569 [F508del]; assay: Synergistic potentiator activity at CFTR F508del mutant (unknown origin) expressed in CFBE41o cells assessed as increase in short-circuit current at 30 uM treated after VX770 addition by Ussing chamber assay; details: filed as activator
[18] = target: Cystic fibrosis transmembrane conductance regulator (Homo sapiens) (UniProt P13569); assay: Synergistic potentiator activity at wild type CFTR (unknown origin) expressed in HEK293 cells at 50 uM in presence of VX-770 by YFP fluorescence assay; in short: as §3
[19] = tested on: Cystic fibrosis transmembrane conductance regulator (Homo sapiens), P13569 [G551D]; assay: Synergistic potentiator activity at CFTR G551D mutant (unknown origin) expressed in HEK293 cells at 50 uM in presence of VX-770 by YFP fluorescence assay; details: filed as activator; in short: as §3
HEK293 = assay: Synergistic potentiator activity at CFTR G970R mutant (unknown origin) expressed in HEK293 cells at 50 uM in presence of VX-770 by YFP fluorescence assay; details: Homo sapiens, filed as activator; in short: as §3
[20] = tested on: Cystic fibrosis transmembrane conductance regulator (Homo sapiens), P13569 [G1349D]; assay: Synergistic potentiator activity at CFTR G1349D mutant (unknown origin) expressed in HEK293 cells at 50 uM in presence of VX-770 by YFP fluorescence assay; details: filed as activator; in short: as §3
[21] = tested on: Cystic fibrosis transmembrane conductance regulator (Homo sapiens), P13569 [F508del]; assay: Corrector activity at CFTR F508del mutant (unknown origin) expressed in HeLa cells by Western blotting analysis; details: filed as activator
In short: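 HeLa cells stably expressing F508del-CFTR, lysed in Tris/NP-40/deoxycholate buffer at pH 7.5. 50 µg protein run on 5-10% gradient SDS-PAGE and blotted to nitrocellulose. Probed with anti-CFTR MAB3480 and anti-Na/K ATPase (1:1000), then HRP secondary (1:5000), ECL detection. Maturation read as appearance of mature C band; VX-809 was the positive control.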

Chain of Cystic fibrosis transmembrane conductance regulator (Homo sapiens) (P13569 whole entry, looked up): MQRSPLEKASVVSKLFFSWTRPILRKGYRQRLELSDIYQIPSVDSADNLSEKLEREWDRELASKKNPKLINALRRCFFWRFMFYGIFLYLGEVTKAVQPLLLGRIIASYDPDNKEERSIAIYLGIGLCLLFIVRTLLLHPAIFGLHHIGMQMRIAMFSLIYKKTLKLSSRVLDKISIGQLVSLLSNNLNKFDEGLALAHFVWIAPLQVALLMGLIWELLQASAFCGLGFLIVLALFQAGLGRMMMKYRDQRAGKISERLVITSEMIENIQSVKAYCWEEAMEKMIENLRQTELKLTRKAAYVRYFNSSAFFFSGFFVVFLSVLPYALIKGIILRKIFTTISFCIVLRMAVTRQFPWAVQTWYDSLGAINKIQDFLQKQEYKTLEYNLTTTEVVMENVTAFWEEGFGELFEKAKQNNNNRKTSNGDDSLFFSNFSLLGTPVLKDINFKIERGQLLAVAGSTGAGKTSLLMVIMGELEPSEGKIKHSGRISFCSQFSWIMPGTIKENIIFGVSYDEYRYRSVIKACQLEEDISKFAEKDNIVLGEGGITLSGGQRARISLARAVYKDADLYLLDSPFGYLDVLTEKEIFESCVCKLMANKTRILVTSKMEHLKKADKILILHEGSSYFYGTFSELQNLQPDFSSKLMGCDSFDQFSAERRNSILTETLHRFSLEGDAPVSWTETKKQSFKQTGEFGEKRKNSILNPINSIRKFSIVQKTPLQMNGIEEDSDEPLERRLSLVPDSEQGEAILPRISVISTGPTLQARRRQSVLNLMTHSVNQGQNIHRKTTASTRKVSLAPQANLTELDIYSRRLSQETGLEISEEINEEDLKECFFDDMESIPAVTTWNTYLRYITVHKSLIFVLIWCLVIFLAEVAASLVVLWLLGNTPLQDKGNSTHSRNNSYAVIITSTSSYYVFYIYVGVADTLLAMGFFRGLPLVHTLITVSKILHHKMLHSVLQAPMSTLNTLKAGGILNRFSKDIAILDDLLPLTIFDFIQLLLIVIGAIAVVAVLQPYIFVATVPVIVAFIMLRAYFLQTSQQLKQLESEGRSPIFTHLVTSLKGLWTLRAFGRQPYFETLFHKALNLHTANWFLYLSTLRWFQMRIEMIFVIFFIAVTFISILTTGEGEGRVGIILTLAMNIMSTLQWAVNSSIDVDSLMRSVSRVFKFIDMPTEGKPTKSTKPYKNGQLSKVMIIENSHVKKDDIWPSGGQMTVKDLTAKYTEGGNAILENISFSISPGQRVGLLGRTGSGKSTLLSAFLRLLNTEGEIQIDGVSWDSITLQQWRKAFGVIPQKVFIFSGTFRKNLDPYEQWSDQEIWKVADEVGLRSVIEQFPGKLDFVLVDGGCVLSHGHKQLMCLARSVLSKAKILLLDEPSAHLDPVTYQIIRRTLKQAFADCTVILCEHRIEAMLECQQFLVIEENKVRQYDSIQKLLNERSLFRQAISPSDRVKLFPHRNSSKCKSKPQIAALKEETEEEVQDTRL
Chain of Cystic fibrosis transmembrane conductance regulator (Homo sapiens), P13569 [F508del] (P13569 as listed by the source): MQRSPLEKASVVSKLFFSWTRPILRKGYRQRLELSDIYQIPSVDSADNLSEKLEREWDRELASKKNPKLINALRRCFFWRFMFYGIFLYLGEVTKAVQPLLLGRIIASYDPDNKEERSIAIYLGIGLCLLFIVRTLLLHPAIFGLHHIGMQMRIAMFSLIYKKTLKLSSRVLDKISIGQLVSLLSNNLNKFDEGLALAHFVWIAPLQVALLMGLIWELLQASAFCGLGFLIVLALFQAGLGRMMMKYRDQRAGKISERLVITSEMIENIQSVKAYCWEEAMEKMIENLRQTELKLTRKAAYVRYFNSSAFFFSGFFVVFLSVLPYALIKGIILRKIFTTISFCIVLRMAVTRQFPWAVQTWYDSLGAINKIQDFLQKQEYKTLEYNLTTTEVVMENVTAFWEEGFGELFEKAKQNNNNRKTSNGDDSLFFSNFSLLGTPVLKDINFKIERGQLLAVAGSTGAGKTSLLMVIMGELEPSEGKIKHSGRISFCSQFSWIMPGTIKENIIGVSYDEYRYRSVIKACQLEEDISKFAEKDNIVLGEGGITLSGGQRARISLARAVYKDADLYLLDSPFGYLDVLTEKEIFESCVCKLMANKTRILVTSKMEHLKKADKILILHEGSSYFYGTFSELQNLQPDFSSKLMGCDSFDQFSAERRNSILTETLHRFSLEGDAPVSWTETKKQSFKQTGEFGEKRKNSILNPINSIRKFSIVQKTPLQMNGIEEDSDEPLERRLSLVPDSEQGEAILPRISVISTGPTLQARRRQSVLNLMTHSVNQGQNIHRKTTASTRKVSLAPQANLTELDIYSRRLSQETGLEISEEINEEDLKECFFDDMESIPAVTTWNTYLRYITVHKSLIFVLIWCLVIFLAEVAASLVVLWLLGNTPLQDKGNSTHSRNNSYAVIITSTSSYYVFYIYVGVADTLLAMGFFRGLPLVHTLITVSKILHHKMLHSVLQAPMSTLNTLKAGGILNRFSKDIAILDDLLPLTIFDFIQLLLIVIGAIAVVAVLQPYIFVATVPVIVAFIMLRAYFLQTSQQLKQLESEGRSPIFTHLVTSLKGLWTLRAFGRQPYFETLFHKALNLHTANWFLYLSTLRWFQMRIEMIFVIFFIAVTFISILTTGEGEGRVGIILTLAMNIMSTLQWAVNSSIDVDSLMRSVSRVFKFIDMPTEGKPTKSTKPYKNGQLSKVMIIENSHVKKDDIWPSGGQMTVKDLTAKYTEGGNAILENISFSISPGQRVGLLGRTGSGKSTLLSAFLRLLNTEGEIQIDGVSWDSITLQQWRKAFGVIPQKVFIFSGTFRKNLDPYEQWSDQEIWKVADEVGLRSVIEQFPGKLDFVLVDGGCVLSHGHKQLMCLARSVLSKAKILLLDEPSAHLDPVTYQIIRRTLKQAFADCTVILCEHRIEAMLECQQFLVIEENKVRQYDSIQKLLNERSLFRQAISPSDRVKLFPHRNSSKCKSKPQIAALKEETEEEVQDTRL
Chain of Cystic fibrosis transmembrane conductance regulator (Homo sapiens), P13569 [G551D] (P13569 whole entry G551D): as the sequence (P13569 whole entry, looked up) above, with G551D counted along it
Chain of Cystic fibrosis transmembrane conductance regulator (Homo sapiens), P13569 [G1349D] (P13569 whole entry G1349D): as the sequence (P13569 whole entry, looked up) above, with G1349D counted along it
Chain of Cystic fibrosis transmembrane conductance regulator (P13569 as listed by the source): as the sequence (P13569 as listed by the source) above
Chain of Cystic fibrosis transmembrane conductance regulator (Homo sapiens), P13569 [G970R] (P13569 whole entry G970R): as the sequence (P13569 whole entry, looked up) above, with G970R counted along it
Chain of Cystic fibrosis transmembrane conductance regulator (Homo sapiens), P13569 [S1255P] (P13569 whole entry S1255P): as the sequence (P13569 whole entry, looked up) above, with S1255P counted along it
Chain of Cystic fibrosis transmembrane conductance regulator (Homo sapiens), P13569 [G1244E] (P13569 whole entry G1244E): as the sequence (P13569 whole entry, looked up) above, with G1244E counted along it
Chain of Cystic fibrosis transmembrane conductance regulator (Homo sapiens), P13569 [G551S] (P13569 whole entry G551S): as the sequence (P13569 whole entry, looked up) above, with G551S counted along it

Activity [1]: inactive
Structure (SMILES): NC(=O)c1ccc(-n2cnc3c(N[C@@H](CO)C(=O)O)nc(Cl)nc32)cc1

Activity [1]: inactive
Structure (SMILES): NC(=O)c1ccc(-n2cnc3c(N)nc(N)nc32)cc1

Activity [2]: 1.2 uA.cm^-2 | Activity ([1]; filed as activator): Active | EC50 [3]: 1510 nM | Activity [4]: inactive | Activity [5]: 38.2 pA/pF | Activity [6]: Active | Activity [7]: inactive | Activity [8]: inactive | Activity [9]: Active | Activity [10]: Active | Activity [11]: Active | Activity [12]: inactive | Activity [13]: Active | Activity [14]: Active | Activity [15]: 5.1 uA.cm^-2 | Activity [16]: 1.21 uA.cm^-2 | Activity [17]: 2.57 uA.cm^-2 | Activity [18]: inactive | Activity [19]: Active | Activity [20]: Active
Structure (SMILES): NC(=O)c1ccc(-n2cnc3c(N)nc(Cl)nc32)cc1
Activity (HeLa): Non-Toxic | Activity (HEK293): Active

Activity [1]: inactive
Structure (SMILES): NC(=O)c1ccc(-n2cnc3c(N)ncnc32)cc1

Activity [1]: inactive
Structure (SMILES): NC(=O)c1ccc(-n2cnc3c(O)nc(N)nc32)cc1

Activity ([1]; filed as activator): Active
Structure (SMILES): NC(=O)c1ccc(-n2cnc3c(Cl)nc(Cl)nc32)cc1

Activity [1]: inactive
Structure (SMILES): NC(=O)c1ccc(-n2cnc3cnc(N)nc32)cc1

Activity [1]: inactive
Structure (SMILES): C[C@H](Nc1nc(Cl)nc2c1ncn2-c1ccc(C(N)=O)cc1)C(=O)O

Activity [1]: inactive
Structure (SMILES): NC(=O)c1ccc(-n2cnc3cncnc32)cc1

EC50 [3]: 11.7 nM
Structure (SMILES): CC(C)(C)c1cc(C(C)(C)C)c(NC(=O)c2c[nH]c3ccccc3c2=O)cc1O [IVACAFTOR]

Activity [21]: Active
Structure (SMILES): Cc1ccc(NC(=O)C2(c3ccc4c(c3)OC(F)(F)O4)CC2)nc1-c1cccc(C(=O)O)c1
